# Compound activity deposited in PubChem by several laboratories.
# Insulin prom up = MIN6 insulin promoter up-regulation | AID 1625 | z-score at 5 µM | MIN6 insulin promoter-GFP reporter, high-content imaging; active compounds read high | 190,000 compounds, 0.3% hits;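 active = z-score above 3 at 5 µM with at least 500 cells counted in the well; inconclusive = wells under 500 cells, flagged as cytotoxic or low count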
# Calb FLC = C. albicans growth modulation with fluconazole | C. albicans CaCi-2 + fluconazole, Alamar Blue growth, 48 h | growth inhibition, % (concentration not given with the values) | 300,000 compounds, 0.57% hits | AID 1979;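 active = growth inhibition above about 58% in most replicates, limit read from the data, passing the limit was not always enough; inconclusive = exactly half the replicates above a set limit; inactive = most replicates below a set limit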;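 note: all wells also contain fluconazole at 8 µg/ml as a sub-toxic cotreatment; 0% = median of DMSO wells and 100% = median of geldanamycin control wells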
# SR-BI DiI-HDL act = enhances SR-BI lipid uptake from DiI-HDL; AID 504775; CHO ldlA[mSR-BI] cells, DiI-HDL uptake fluorescence, 3 h; 100 = double the neutral-control signal; 320,000 compounds, 0.096% hits; activation, % at 12.5 µM;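 active = mean replicate activation of at least 60% and every replicate at or above 60%; inconclusive = mean or all-replicate condition met, but not both; inactive = mean below 60% and not all replicates reaching 60%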;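 note: 0% = median plate neutral-control signal and 100% = twice that signal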
#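 System: CHO ldlA[mSR-BI] cells / Medium: HEPES-buffered (25 mM, pH 7.4) F12 plus 0.5% BSA / Probe or stimulus: labelled HDL, 10 µg/mL / Doses: single compound concentration, delivered by pin transfer / Schedule: 3 h, 37 °C / Measured by: DiI fluorescence, bottom read / Measure: cell-associated DiI fluorescence as measure of HDL uptake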
# SR-BI HDL uptake = mouse SR-BI HDL lipid transfer inhibition; Q61009; ldlA[mSR-BI] CHO cells, DiI-HDL uptake fluorescence, 3 h; inhibition, % at 12.5 µM; 320,000 compounds, 0.96% hits;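 active = mean replicate inhibition of at least 70% and a set share of replicates each scoring 70 or more; inconclusive = meets just one of the two criteria; inactive = fails both criteria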;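 note: 0% = median of neutral control wells and 100% = median of positive control wells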
# Target sequence (Q61009 whole entry, looked up): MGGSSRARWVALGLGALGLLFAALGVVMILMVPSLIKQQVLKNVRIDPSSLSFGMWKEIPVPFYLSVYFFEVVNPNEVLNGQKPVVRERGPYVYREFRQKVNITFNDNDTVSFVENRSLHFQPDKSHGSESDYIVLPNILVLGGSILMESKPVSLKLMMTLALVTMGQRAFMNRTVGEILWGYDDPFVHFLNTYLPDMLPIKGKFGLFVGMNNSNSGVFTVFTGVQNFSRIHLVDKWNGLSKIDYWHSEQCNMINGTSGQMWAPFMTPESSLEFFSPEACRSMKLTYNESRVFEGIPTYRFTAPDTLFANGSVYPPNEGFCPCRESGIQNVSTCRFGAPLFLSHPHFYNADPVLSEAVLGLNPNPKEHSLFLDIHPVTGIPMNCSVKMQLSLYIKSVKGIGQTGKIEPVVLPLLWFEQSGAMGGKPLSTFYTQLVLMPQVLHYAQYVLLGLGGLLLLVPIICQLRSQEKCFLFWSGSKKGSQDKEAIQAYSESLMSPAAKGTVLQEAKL
# m5-HT2A agonist = activates the mouse 5-HT2A serotonin receptor | CHO-K1 mHTR2A beta-arrestin complementation, luminescence; percent of 30 µM serotonin response | activation, % at 7.6 µM | 360,000 compounds, 0.66% hits | AID 624169;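 active = activation above a run cutoff, the mean activation of all tested compounds plus 3 SD, cut at about 14% in these data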;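 note: 0% = plate median of compound wells and 100% = 30 µM serotonin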
# MIN6 prolif-1 = inducers of beta-cell replication in MIN6 cells; AID 2380; proliferation, % at 10 µM; 330,000 compounds, 0.29% hits; MIN6 cells proliferation, ATPlite luminescence, 48 h; cells starved in 0.2% serum; 100% = growth in 10% serum;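 active = compounds whose signal lies at least 3.5 SD above the mean of all wells on their plate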;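 note: 0% = DMSO-treated cells in low-serum medium and 100% = 10% serum control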
# MIN6 prolif-2 = MIN6 beta-cell replication induction, confirmed. MIN6 beta-cell proliferation, ATPlite luminescence, 48 h; cells kept in 0.2% serum; scaled between 0.2% and 10% serum. 920 tested, under 10 active. proliferation increase, % at 50 µM. shares compounds with MIN6 prolif-1. AID 463095;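 active = proliferation increase above 40% at any of the four tested concentrations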
# Numbers without * were called inactive; ? = inconclusive; / = no result shown; ! = a repeat was not active. Most compounds without a hit are left out; they make up all but 2.4% or so of the library.
SMILES,Insulin prom up,Calb FLC,SR-BI DiI-HDL act,SR-BI HDL uptake,m5-HT2A agonist,MIN6 prolif-1,MIN6 prolif-2
CSc1nc(COC(=O)NC(C)C)c(COC(=O)NC(C)C)n1Cc1ccccc1,/,/,/,/,-4,/,/
CC(C)Cn1nc(NC(=O)c2ccco2)c2cc3ccccc3nc21,-0.34,1,-54,54,-2,6.8*,-2
O=C(Nc1ccccc1Br)c1cccc2ccccc12,/,-12,/,/,-1,8.7*,-3
COc1ccc(NC(=S)NNC(=O)COc2ccc(Cl)cc2Cl)cc1,0.41,21,-17,17,2,-1,/
Cc1ccc(S(=O)(=O)c2c(C)nn(-c3ccccc3)c2OC(=O)c2ccc(Br)o2)cc1,0.25,/,15,-15,5,/,/
Cc1cccc(C)c1NC(=O)CN1C(=O)NC(C)(C2CC2)C1=O (stereo not given),/,/,12,-12,4,-5,/
O=C(COC(=O)CSc1ccc(Cl)cc1)Nc1ccc2[nH]c(=O)[nH]c2c1,/,/,-1,1,2,2,/
O=C(O)C1CCC(N2C(=O)c3c(Cl)c(Cl)c(Cl)c(Cl)c3C2=O)CC1 (stereo not given),/,2,/,/,/,/,/
CCCCNC(=O)Nc1nnc(C(C)(C)C)s1,0.95,1,30,-30,0,5.1*,1
COc1ccc(S(=O)(=O)N2CCN(c3nn(C)c(=O)n(C)c3=O)CC2)cc1,/,/,12,-12,-1,-3,/
CC(C)OP(=O)(c1ccc(N(C)C)cc1)C(O)c1ccc(Br)cc1 (stereo not given),/,29,-10,10,3,9.0*,-1
COCCNC(=O)C(c1ccc(F)cc1)N(Cc1cccs1)C(=O)CCC(=O)Nc1ccccn1 (stereo not given),/,17,/,/,-3,5.5*,-2
CCCS(=O)(=O)NC(=O)C1(C)CCCN(C(=O)c2cc(C)n(C(C)(C)C)n2)C1 (stereo not given),/,/,/,/,8,/,/
O=S(=O)(c1ccccc1)N1CCN(c2cccc(Cl)c2)CC1,/,3,24,-24,-4,7.2*,-6
O=C(NCc1ccc(F)cc1)c1cc(C2CCCN(S(=O)(=O)c3ccccc3)C2)on1 (stereo not given),/,/,/,/,-3,/,/
O=C(CSc1nnc(CNC(=O)c2cccs2)o1)Nc1cccc(C(F)(F)F)c1,0.36,-1,-14,14,-5,5.1*,-1
CCOc1ccccc1Nc1cc2n(c(=O)n1)CCc1cc(OC)c(OC)cc1-2,/,8,-59,59,-6,12*,-1
CC(C)C[C@@H](CN1CCC[C@H]1CN1C(=O)C(=O)NC[C@@H]1Cc1ccc(O)cc1)N1C[C@H](Cc2ccccc2)N(CC2CCCCC2)C(=O)C1=O,/,/,/,/,-2,/,/
CCOc1ccc(Oc2ccc(NS(=O)(=O)c3ccc(CCC(=O)O)cc3)cc2)cc1,/,/,/,/,4,/,/
CCOn1c(=O)c(-c2cc3ccccc3o2)[n+]([O-])c2ccccc21,0.14,7,-29,29,0,6.8*,0
Cc1cccc(N2CCN(C(=S)NC3CCCCC3)CC2)c1C,0.63,-11,/,/,0,7.9*,0
CCCc1c2ccccc2nc2ccccc12,0.17,22,-5,5,8,7.2*,-6
O=C(Nc1ccc(N2CCCC2)cc1)c1ccccc1[N+](=O)[O-],/,1,-8,8,5,-3,/
CCOC(=O)c1cc2c(=O)n3ccccc3nc2n(Cc2ccco2)c1=NC(=O)c1cccnc1,0.02,16,7,-7,4,9.5*,-5
CCc1ccc(C(C(=O)NC2CCCCC2)N(C(=O)c2csnn2)C2CC2)cc1 (stereo not given),/,-1,4,-4,4,2,/
SMILES,Insulin prom up,Calb FLC,SR-BI DiI-HDL act,SR-BI HDL uptake,m5-HT2A agonist,MIN6 prolif-1,MIN6 prolif-2
Cc1ccc(NC(=O)CCC(=O)N/N=C/c2coc3ccc(F)cc3c2=O)cc1,/,5,9,-9,0,11*,-6
COc1ccc(-n2c(-c3ccc(Br)cc3)c[n+]3c2CCC3)cc1,?,-5,-10,10,-2,-5,/
O=[N+]([O-])c1cn(-c2nc(-c3ccco3)cc(C(F)(F)F)n2)cn1,/,-8,-7,7,5,7.7*,0
C[C@@H]1CN([C@H](C)CO)C(=O)CCCn2nncc2CO[C@H]1CN(C)S(=O)(=O)c1ccccc1F,/,/,/,/,1,/,/
COc1ccc(OC)c(N(CCN2C(=O)c3ccccc3C2=O)C(=O)C2CCC(=O)C2C)c1 (stereo not given),/,/,/,/,2,/,/
COc1cc(NC(=O)c2ccccc2F)c(OC)cc1NC(=O)CN1CCCCC1,/,2,-40,40,-9,9.3*,-6
